Platelet DG rel: modulates dense granule release in human platelets. actives 0.22% (n = 300,000). inhibition, %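 (compounds screened at 7.5 µM in platelet-rich plasma)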. AID 1663. human platelet-rich plasma, SFLLRN dense granule ATP release, luminescence;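 active means mean replicate score, as percent of positive control, at or above 50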
SENP1 FRET inh: blocks the human SENP1 SUMO protease catalytic domain | actives 0.21% (n = 360,000) | inhibition, % at 10 µM | Q9P0U3 | recombinant SENP1 catalytic domain, CyPet-SUMO1-YPet FRET cleavage | AID 624204;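 active means inhibition at least 30% at 10 µM, raw YFP signal under a set limit, fluorescence ratio 0.5 to 1.5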
Target sequence (Q9P0U3 419-644 limits assumed): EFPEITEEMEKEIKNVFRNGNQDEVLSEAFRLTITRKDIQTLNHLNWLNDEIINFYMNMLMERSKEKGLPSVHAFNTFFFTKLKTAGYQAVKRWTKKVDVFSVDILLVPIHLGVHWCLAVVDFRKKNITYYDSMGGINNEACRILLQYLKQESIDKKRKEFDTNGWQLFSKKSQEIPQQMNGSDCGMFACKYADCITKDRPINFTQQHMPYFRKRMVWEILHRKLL
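Material – human SENP1 catalytic domain · Input – SENP1 enzyme, 20 pM final · Compound dosing – single concentration of 10 µM compound, 0.5% DMSO final · Timing – enzyme reaction for 50 min at room temperature, dark · Measured by – FRET fluorescence in CFP and YFP emission channels · Control set – no-enzyme wells low, DMSO-plus-enzyme wells high control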
SENP7 block: blocks the human protease SENP7; recombinant SENP7, Z-RLRGG-aminoluciferin luminescence, 40 min; AID 434973; inhibition, % at 5 µM; actives 1.5% (n = 330,000);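 active means inhibition above about 50% at the single test dose, limit read from the data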
SENP6 inh: blocks the human protease SENP6. Q9GZR1. Recombinant SENP6 catalytic domain, aminoluciferin luminescence. inhibition, % at 10 µM. actives 1.8% (n = 330,000). AID 2599;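 active means inhibition above about 50% at the single tested dose, limit read from the data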
SENP8 block-1: SENP8 (human) protease inhibition. Q96LD8. recombinant SENP8, Nedd8 substrate fluorescence. inhibition, % at 20 µM. actives 0.64% (n = 360,000); in the data active means inhibition mostly above about 40%, no sharp cut-off; inactive means mostly below about 27%
Target sequence (Q96LD8 whole entry, looked up): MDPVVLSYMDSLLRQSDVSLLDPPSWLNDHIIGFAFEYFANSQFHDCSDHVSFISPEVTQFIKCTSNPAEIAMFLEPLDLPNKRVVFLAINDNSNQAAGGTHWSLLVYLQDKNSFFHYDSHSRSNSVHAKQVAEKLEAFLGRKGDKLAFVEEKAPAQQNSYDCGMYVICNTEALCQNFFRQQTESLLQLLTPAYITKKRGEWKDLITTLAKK
SENP8 block-2: blocks the human protease SENP8 | purified SENP8, Z-RLRGG-aminoluciferin cleavage, luminescence | inhibition, % at 10 µM | actives 1.2% (n = 330,000); in the data active means inhibition above about 50%
SENP8 conf: human SENP8 inhibition, confirmed. shares compounds with SENP7 block. Recombinant SENP8, Z-RLRGG-aminoluciferin luminescence, 60 min. inhibition, % at 12.5 µM. actives 40% (n = 6,200);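 active means mean inhibition across replicates above about 50%, limit read from the data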
SENP6 conf: confirmation of human SENP6 protease inhibitors; AID 488915; inhibition, % at 12.5 µM; recombinant SENP6, Z-RLRGG-aminoluciferin luminescence; actives 58% (n = 6,200); shares compounds with SENP7 block
SENP7 confirm: confirmation of human SENP7 protease inhibitors; shares compounds with SENP7 block; recombinant SENP7, Z-RLRGG-aminoluciferin luminescence, 40 min; inhibition, % at 12.5 µM; actives 69% (n = 6,200); AID 488917
Casp3 SENP sel: caspase-3 inhibition (SENP selectivity assay); shares compounds with SENP7 block; purified caspase-3, Z-DEVD-aminoluciferin luminescence, 60 min; inhibition, % at 12.5 µM; actives 60% (n = 6,200); AID 488918;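 active means mean inhibition above about 50%, limit read from the data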
Target sequence (P42574 28-227 limits assumed): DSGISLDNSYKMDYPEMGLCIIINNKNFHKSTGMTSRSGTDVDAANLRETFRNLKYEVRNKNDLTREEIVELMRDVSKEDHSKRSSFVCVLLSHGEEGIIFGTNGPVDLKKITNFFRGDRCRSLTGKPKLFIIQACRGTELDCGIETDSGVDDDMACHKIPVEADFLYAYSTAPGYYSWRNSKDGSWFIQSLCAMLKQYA
SENP luc ctr: counter-screen for SENP inhibitors: luminescence interference. Pre-incubated SENP8/Z-RLRGG-aminoluciferin, luciferase luminescence interference. inhibition, % at 12.5 µM. shares compounds with SENP7 block. actives 39% (n = 6,200);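 active means mean inhibition above about 50% when retested at one dose, limit read from the data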
Numbers stand for hits; – = inactive; · = no result shown. Compounds with a hit are over-represented: about 2.6% of the library has one in this group of screens.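 How the source made its calls, unless noted: active means mean inhibition above about 50% in the one-dose retest (limit read from the data); inactive means the rest.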

SMILES	Platelet DG rel	SENP1 FRET inh	SENP7 block	SENP6 inh	SENP8 block-1	SENP8 block-2	SENP8 conf	SENP6 conf	SENP7 confirm	Casp3 SENP sel	SENP luc ctr
Cc1ccc(N2C(=O)c3ccccc3C2=O)cc1Cl	–	–	51.1	–	–	–	–	–	–	–	–
NC(=O)c1ccccc1NC(=O)Nc1ccc(F)c(Cl)c1	–	–	96	92	–	92	64	88	99	90	91
O=C(/C=C/c1ccc([N+](=O)[O-])cc1)N1CCN(S(=O)(=O)c2cccs2)CC1	–	–	–	–	–	–	·	·	·	·	·
Cc1nnc(NC(=O)Nc2cccc(Cl)c2)s1	–	–	–	57	–	–	–	52	62	56	–
CCc1ccc(C2=NN(C(C)=O)C(c3ccco3)C2)cc1 (stereo not given)	–	–	81	82	–	83	92	92	99	90	92
Cc1cc(C(=O)Nc2cccc(C(=O)O)c2)c(C)o1	–	–	84	90	–	68	–	81	98	–	88
Oc1c(C=Nc2ccccc2)sc2ccccc12	–	–	101	97	–	97	92	100	103	98	–
N/C(=N\N=C\c1ccc(Br)o1)c1nonc1N	–	–	–	–	–	–	·	·	·	·	·
CCOC(=O)c1cc2c(nc1N)CCCC2	–	–	–	–	–	–	·	·	·	·	·
O=C(COC(=O)c1ccccc1Nc1ccc(SC(F)F)cc1)NCc1ccco1	–	–	–	65.1	–	–	–	–	–	–	–
CCC(C)NC(=O)c1nn(Cc2ccccc2)c(=O)c2ccccc12 (stereo not given)	–	–	–	–	–	–	·	·	·	·	·
CN(C)c1ccc(N=Nc2ccc3ncccc3c2)cc1	·	–	·	·	–	·	·	·	·	·	·
O=Cc1c(-c2ccccc2)cc2oc3ccccc3cc1-2	–	–	64.8	67.4	–	77.9	–	–	–	–	–
Cc1cc(C=C2C(=O)c3ccccc3C2=O)c(C)n1-c1ccccc1	–	–	92.6	92.1	–	74.0	–	–	–	–	–
CN1CCN(c2ccc(NC(=O)c3cccc(OCc4ccccc4)c3)cc2)CC1	–	–	–	58.7	–	–	–	–	–	–	–
CCN1CCN(c2ccc(NC(=O)c3cccc(OCc4ccccc4)c3)cc2)CC1	–	–	–	56.2	–	–	–	–	–	–	–
COc1cccc(C(=O)c2c(C)c(CCC#N)n3ccccc23)c1	–	–	–	–	–	–	·	·	·	·	·
COc1ccc(OC)c(NC(=O)c2cc3sccc3n2C)c1	–	–	–	–	–	–	·	·	·	·	·
CCN(CC)C1CCN(C(=O)c2ccc(OC3CCN(C(=O)CCOC)CC3)cc2)C1 (stereo not given)	·	–	·	·	–	·	·	·	·	·	·
NC(=O)c1cnn(-c2cc(Oc3ccccc3)ncn2)c1N	–	–	–	–	–	–	·	·	·	·	·
CCCCCCN1C=CC(=C2C(=O)c3ccccc3C2=O)C=C1	–	48.1	75.9	87.1	–	85.5	–	–	–	–	–
Cc1cccc(Nc2nnc(SCc3cn4ccsc4n3)s2)c1	–	–	61	56	–	–	–	–	72	–	55
N#C/C(=C\c1ccccc1)C(=O)Nc1ccccn1	–	–	–	–	–	–	·	·	·	·	·
O=C(NC(C(=O)O)c1ccccc1)c1ccccc1 (stereo not given)	–	–	·	·	–	·	·	·	·	·	·
Cc1ccc2c(c1)N(CC(=O)NC(C)CCc1ccccc1)C(=O)c1cccnc1O2 (stereo not given)	–	–	–	–	–	–	·	·	·	·	·
SMILES	Platelet DG rel	SENP1 FRET inh	SENP7 block	SENP6 inh	SENP8 block-1	SENP8 block-2	SENP8 conf	SENP6 conf	SENP7 confirm	Casp3 SENP sel	SENP luc ctr
O=C(N/N=C/c1cccnc1)c1[nH]ncc1Br	–	–	–	–	–	–	·	·	·	·	·
COC(=O)[C@]12C(=O)NC[C@H](CN1c1ccc(Cl)c(C)c1)N2C	·	–	100	–	–	–	–	–	–	–	–
CCOc1cc(-c2c(C#N)c(N)nc3c2CCc2ccccc2-3)ccc1O	–	–	–	–	–	–	·	·	·	·	·
Cc1ccc(N2C(=O)c3ccccc3C2=O)cc1	–	–	–	–	–	–	·	·	·	·	·
O=C1[C@H](Cc2ccccc2)NCC=CC[C@H](c2ccc(Cl)cc2)N1Cc1ccccc1	·	–	·	·	–	·	·	·	·	·	·
COC(=O)c1c(NC(=O)COC(=O)CNC(=O)c2cccc(OC(F)F)c2)sc(C)c1C	·	–	·	·	–	·	·	·	·	·	·
CCOC(=O)N1CCC(N2CCN(C3CCCC3)C(CCO)C2)CC1 (stereo not given)	–	–	–	–	–	–	·	·	·	·	·
Cc1ccc(N(Cc2cc(=O)[nH]c3ccccc23)C(=O)CCl)c(C)c1	–	–	–	–	–	–	·	·	·	·	·
O=C(Nc1cccc2nsnc12)c1ccc2c(c1)OCCO2	–	–	–	77	–	66	–	83	98	88	–
Cc1nn2cc(-c3ccc(Cl)cc3)nc2s1	–	–	87	81	–	54	–	–	–	–	–
Oc1sc(C=Nc2ccccc2)c2ccccc12	–	–	60	–	–	62	81	83	96	53	82
CCOc1ccc(-c2ccc(SC)nn2)cc1	94.8	–	97.3	98.1	–	93.0	92.6	98.0	101.5	97.6	–
COc1ccccc1CNC(=O)COC(=O)c1nccnc1N	–	–	–	–	–	–	·	·	·	·	·
CC(/C=C1\SC(=S)N(NC(=O)c2ccccc2C)C1=O)=C\c1ccccc1	–	–	–	–	–	–	·	·	·	·	·
Cc1ccccc1NC(=O)CC(=O)Nc1ccccc1C	–	–	–	–	–	–	·	·	·	·	·
Cc1nnc(SC/C=C/c2ccccc2)n(N)c1=O	·	–	–	–	–	–	·	·	·	·	·
CC1(C)CC(NC(=O)C2CCC(=O)N(C3CC3)C2)CC(C)(C)C1 (stereo not given)	–	–	–	–	–	–	·	·	·	·	·
O=C(O)c1ccc(OC2CSC2)cc1	–	–	–	52	–	–	55	54	–	–	–
CCn1c(SCC(=O)NC2CCCCC2)nnc1-c1ccco1	–	–	–	–	–	–	·	·	·	·	·
COc1ccc(Cl)cc1NC(=O)Nc1ccccc1C(N)=O	–	–	–	–	–	–	·	·	·	·	·
COc1ccc(C(=O)N2CCOC2CNC(=O)C(=O)NCc2ccccn2)cc1 (stereo not given)	·	–	·	·	–	·	·	·	·	·	·
